# Shown are actives, neighbours in structure and some others; about 4.2% of the full set was active somewhere.
# ANO1 activ: activators or potentiators of mouse TMEM16A chloride channel | Q8BHY3 | HEK293 TMEM16A/YFP-H148Q/I152L, iodide quench fluorescence; active compounds read low | B-score at 10 µM | actives 0.3% (n = 340,000);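 active = fluorescence-ratio B-score plate-corrected deviation score at least 3 library SD below zero, with starting fluorescence score within 5 deviations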;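 also: channel opened by trigger with iodide after compound preincubation; score built on the fluorescence ratio of max minus min over baseline; more negative score means more quench and so TMEM16A activation or potentiation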
# Target sequence (Q8BHY3 whole entry, looked up): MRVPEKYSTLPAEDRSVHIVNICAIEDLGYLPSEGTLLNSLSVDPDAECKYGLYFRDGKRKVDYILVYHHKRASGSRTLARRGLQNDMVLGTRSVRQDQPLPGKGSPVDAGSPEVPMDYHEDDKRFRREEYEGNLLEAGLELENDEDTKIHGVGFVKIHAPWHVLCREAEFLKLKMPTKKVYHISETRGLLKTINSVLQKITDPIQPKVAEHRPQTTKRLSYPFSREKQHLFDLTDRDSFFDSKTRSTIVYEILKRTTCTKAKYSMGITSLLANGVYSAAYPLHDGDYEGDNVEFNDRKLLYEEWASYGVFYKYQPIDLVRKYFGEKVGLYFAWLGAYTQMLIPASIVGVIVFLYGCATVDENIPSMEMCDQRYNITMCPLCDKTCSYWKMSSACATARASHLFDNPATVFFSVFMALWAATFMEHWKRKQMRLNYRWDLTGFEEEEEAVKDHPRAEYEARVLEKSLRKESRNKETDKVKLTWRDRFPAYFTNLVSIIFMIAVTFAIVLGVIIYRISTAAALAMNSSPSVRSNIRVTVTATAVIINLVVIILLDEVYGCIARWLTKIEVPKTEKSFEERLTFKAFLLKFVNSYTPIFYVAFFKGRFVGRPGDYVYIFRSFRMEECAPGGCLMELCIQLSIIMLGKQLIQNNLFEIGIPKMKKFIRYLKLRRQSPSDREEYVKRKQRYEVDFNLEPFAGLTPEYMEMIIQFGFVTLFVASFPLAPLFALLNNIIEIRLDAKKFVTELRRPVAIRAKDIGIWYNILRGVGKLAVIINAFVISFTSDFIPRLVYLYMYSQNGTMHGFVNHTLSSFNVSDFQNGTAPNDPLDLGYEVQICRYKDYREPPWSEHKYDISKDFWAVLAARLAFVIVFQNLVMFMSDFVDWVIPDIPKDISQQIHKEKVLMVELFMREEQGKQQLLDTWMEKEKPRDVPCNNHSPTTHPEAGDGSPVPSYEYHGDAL
# Hep lipid drop: hepatic lipid droplet formation modulation | AML12 mouse hepatocytes, oleate lipid droplets, BODIPY imaging | inhibition, % at 6.5 µM | actives 0.4% (n = 240,000);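 active = lipid droplet intensity inhibited by at least 50%, with more than 500 cells counted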
#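 Material: mouse AML12 hepatocyte cell line, fixed after treatment; Timing: compound with oleate, overnight; Technique: high-content imaging of BODIPY-stained droplets and DAPI nuclei; Probe or stimulus: oleate, 100 µM final; Dosing: compound at 6.5 µM only.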
# CHOP inhibitor: inhibitors of CHOP induction in ER stress response. CHO-K1 CHOP-promoter luciferase, tunicamycin-induced, 15-18 h. actives 3.8% (n = 220,000). inhibition, % at 10 µM. AID 2732;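 active = compounds that reduced the stress-induced luciferase reporter signal by more than about 70% of percent inhibition, limit read from the data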;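 also: 0% = tunicamycin plus vehicle and 100% = wells without tunicamycin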
# UPR XBP1 act: activators of adaptive arm of unfolded protein response (XBP1); CHO-XBP1 luciferase reporter, IRE1-XBP1 UPR activation, luminescence; percent of tunicamycin response, DMSO as zero; activation, % at 20 µM; actives 0.33% (n = 330,000);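 active = versus positive control, 20 µM dose yields 30% or more activation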;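 also: 100% = tunicamycin at 10 µg/mL and 0% = DMSO only wells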
#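 Material: IRE1-XBP1 luciferase reporter CHO line / Quantity: one thousand reporter cells per well / Buffer or medium: F12 with 10% serum / Compound: 20 µM single concentration, DMSO 1% / Times: 6 h treatment, 37 °C / Detection: Steady-Glo luciferase glow luminescence, 10 min after reagent addition / Benchmarks: tunicamycin high, DMSO low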
# ANO1 block: inhibitors of mouse TMEM16A calcium-activated chloride channel; actives 1.2% (n = 310,000); normalized B-score (activity score, 25-100; higher = stronger inhibition) at 10 µM; Q8BHY3; HEK293 TMEM16A/YFP iodide influx fluorescence, ionomycin;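 active = ratio plate-corrected score three or more library SD toward inhibition, starting fluorescence score within five deviations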;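 also: score derived from kinetic fluorescence span divided by baseline fluorescence per well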
# CHOP UPR activ: apoptotic UPR (CHOP) activation | activation, % at 10 µM | actives 0.34% (n = 330,000) | CHO-CHOP luciferase reporter, luminescence; percent of tunicamycin response over DMSO baseline | AID 449763;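 active = at 10 µM dose, activation of 40% or more, normalized to positive control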;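 also: 100% = tunicamycin at 10 µg/mL and 0% = DMSO alone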
#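 Evaluation: % reporter activation, DMSO baseline versus tunicamycin full activation; System: CHO-CHOP luciferase reporter cell line; Input: 500 cells/well; Incubation: 6 h compound treatment, 37 °C; Measured by: Steady-Glo luciferase luminescence; Dosing: one dose, 10 µM in 0.5% DMSO; Buffer or medium: F12 medium, 10% FBS; Benchmarks: positive tunicamycin 10 µg/mL, negative DMSO alone.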
# Active calls of the source: *; i = inactive; nt = not tested or not shown.
SMILES,ANO1 activ,Hep lipid drop,CHOP inhibitor,UPR XBP1 act,ANO1 block,CHOP UPR activ
COc1ccc(S(=O)(=O)N2CCN(C(=O)c3cc4c(s3)CCCC4)CC2)cc1,-34.2*,nt,nt,-1.5,nt,-1.1
COc1ccc(N(CC(O)Cn2c3ccccc3c3ccccc32)S(=O)(=O)c2ccccc2)cc1 (centres undefined),-4.78*,nt,59.5,-4.7,i,0.5
CC(C)(C)c1nc2sc3c(c2c(=O)o1)CCCC3,i,-17.7,79.2*,0.8,i,0.0
Cc1ccc(S(=O)(=O)N2CCCOC2CNC(=O)C(=O)NCCCn2ccnc2)cc1 (centres undefined),i,-17.2,14.4,-1.4,i,0.4
O=C(O)CCC(C(=O)O)N1C(=O)c2ccccc2C1=O (centres undefined),nt,nt,-4.0,nt,nt,nt
CCOC(=O)c1c(/N=C/N(C)C)sc(/C=N/Nc2ccccc2)c1-c1ccccc1,i,1.9,82.2*,-0.6,i,3.7
O=C1CC(C(=O)O)C(c2ccccc2)c2ccccc21 (centres undefined),i,nt,nt,nt,nt,nt
COCCN(CC(=O)NC1CCCCC1)C(=O)/C=C/C(=O)c1ccc(OC)cc1O,i,7.0,108.4*,nt,nt,nt
Cc1nc(Oc2ccccc2)c2ccccc2n1,i,-5.2,16.8,-1.4,i,-1.2
Cc1ccc(NC(=O)CN(C)CC(=O)NC2CCCc3ccccc32)cc1 (centres undefined),i,15.5,22.7,-3.1,i,-1.2
O=C(NC(=S)NNC(=O)c1ccc(Cl)cc1Cl)c1cccnc1,i,-7.4,34.0,-2.9,i,-0.8
CCCCCC1=C(C(=O)OC)C(C(=O)OCC)N(S(=O)(=O)C(F)(F)F)c2ccccc21 (centres undefined),i,nt,nt,1.7,nt,1.2
CCN(CC(=O)Nc1cccc(OC)c1)CC(=O)Nc1ccc(C)cc1Cl,i,-3.4,24.7,0.0,i,0.5
CC(C)Oc1cc2oc(=O)c3c(c2cc1Cl)CCC3,i,21.1,81.8*,-1.0,i,-1.1
BrC(/C=N/Nc1nc(N2CCOCC2)nc(N2CCOCC2)n1)=C/c1ccccc1,i,nt,82.0*,-1.9,i,-4.1
C[N+](C)(C)CCOC(N)=O,-5.71*,nt,-24.7,-1.8,i,-1.0
CC1=NNC(=O)/C1=C\c1cn(-c2ccccc2)nc1-c1ccccc1,i,12.0,108.0*,nt,i,nt
CCc1ccccc1NC(=O)CN1CCN(CC(=O)Nc2ccc3c(c2)OC2(CCCCC2)O3)CC1,i,nt,nt,nt,nt,nt
CCOc1ccc(S(=O)(=O)NCc2ccncc2)cc1,i,-111.9,77.5*,3.6,25*,4.3
Cc1ccc(Nc2nc(N/N=C/c3c[nH]c4ccccc34)nc(N3CCOCC3)n2)cc1,i,125.7*,95.0*,28.9,i,31.8
COc1ccc(Cl)cc1NC(=O)CN(C)C(=O)c1cn2ccccc2n1,i,nt,nt,-2.7,nt,-0.3
O=C(C1CC(=O)N(c2ccc(F)cc2)C1)N1CCC(c2nc3ccccc3[nH]2)CC1 (centres undefined),i,nt,nt,-0.8,i,0.1
NS(=O)(=O)c1cc2c(cc1Cl)NC(c1ccccc1OCC(=O)O)NS2(=O)=O (centres undefined),i,-0.5,nt,1.1,i,0.6
Cc1c2cnn(CC(=O)Nc3c(F)c(F)cc(F)c3F)c(=O)c2c(C)n1Cc1ccc(F)cc1,nt,-1.3,78.6*,-5.1,i,1.4
O=C(Nc1ncccc1Cl)C(Sc1ccccc1)c1ccccc1 (centres undefined),i,nt,75.4*,2.0,i,-1.7
O=[N+]([O-])c1ccccc1/C=N/Nc1nc(N2CCCC2)nc(N2CCCC2)n1,i,3.3,75.1*,-1.4,i,-1.7
CSc1nc(N2CCOCC2)c2c(c1C#N)CCCCC2,i,15.8,73.4*,-6.7,i,-0.6
CC(=C/c1ccco1)/C=N/NC(=O)CSc1nnc(SCc2ccc(C)cc2)s1,i,-0.9,80.3*,-3.0,i,3.6

# Source: PubChem BioAssay (several laboratories)
